According to ChEMBL document CHEMBL4513216, “Probing the Open Global Health Chemical Diversity Library for Multistage-Active Starting Points for Next-Generation Antimalarials” (ACS Infect Dis, 2020):

Assay: Toxicity liver stage against HepG2, at 10uM
Format: cell-based
Design: test concentration 10 uM, cell line HepG2-A16-CD81EGFP
Details: human, HepG2-A16-CD81EGFP cells; read-out: INHIBITION
Summary of the method: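 Uninfected HepG2-A16-CD81EGFP cells, 3 × 10^3 per well, 1536-well, plated on prespotted compound at 10 μM final, parasite-free screening media added to match infected plates; puromycin 10 μM positive, DMSO 0.5% negative; run in parallel with 48 h PbLuc assay at 37 °C, 5% CO2; viability by CellTiter-Glo luminescence, normalized to controls.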

Compound	cytotoxicity at 10 µM [%]
CCS(=O)(=O)N1CCc2cc(C(=O)NC)c(NCC(C)C)nc2CC1	-149
CCOCc1ncn2c1CN(C(=O)Nc1ccc(CC)cc1)CC2	5.96
O=C([C@@H]1C[C@@H]2CCN(C3CCOCC3)C[C@H]2O1)N1CCCC1	4.5
O=C([C@@H]1C[C@@H]2CCN(C3CCOCC3)C[C@@H]2O1)N1CCOCC1	7.34
O=S1(=O)c2ccccc2OCC2(CCN(CCO)CC2)CN1CC1CC1	0.864
COc1cc(-c2n[nH]c(CN)n2)cc(OC)c1OC	2.45
CN1CCc2nnc(C3CCCN3S(=O)(=O)c3ccc(F)cc3)n2CC1 (stereo not given)	-0.594
Cc1csc(Nc2nccnc2C2CCCN2S(C)(=O)=O)n1 (stereo not given)	-3.69
Cn1cc(C(=O)NCCc2csc(-c3ccccc3)n2)ccc1=O	-6.7
Cc1ccc(N2CCC(NC(C)c3ccc(C)o3)CC2)nc1 (stereo not given)	-6.59
CCOC(=O)c1ccc(S(=O)(=O)NCC(CC)N2CCCC2)cc1 (stereo not given)	-7.4
COC(=O)c1ccc(N2CCN(Cc3csc(C)n3)CC2)nn1	-1.7
O=C(NCCN1CCOCC1)c1ccn(-c2ccccc2F)n1	7.44
CC(C)OC(=O)N1CCC(Nc2ncc(Br)cn2)CC1	-0.951
O=C(CCc1ccsc1)NCc1ccnc(OC2CCOCC2)c1	5.92
N#Cc1ccccc1N1CCN(C(=O)NCC(=O)N2CCCC2)CC1	-1.55
COc1cccc(N2CCC(CNC(=O)CN3CSCC3=O)C2)c1 (stereo not given)	0.342
Cc1ccc(C(=O)NCCCN(C(C)C)S(C)(=O)=O)c(=O)[nH]1	-8.04
Cc1ccc(-c2cc(CN3CCc4cncnc4C3)on2)cc1	4.96
Cc1cc(C(=O)N(C)CC(F)(F)C(F)(F)F)ccc1-n1cncn1	1.64
COc1ccccc1CN(CC1CCCO1)C(=O)c1scnc1C (stereo not given)	2.01
CCNC(=O)NC(=O)CSC(C)c1c(F)cccc1F (stereo not given)	20.6
O=C(NC1(c2nnn(Cc3ccncc3)n2)CCCC1)c1ccccc1	21

Compound	cytotoxicity at 10 µM [%]
Cc1csc2ncc(-c3ccnc(NC4CCOCC4)n3)c(=O)n12	-4.36
Cc1ccc(C2(CN(C)Cc3c(C)nn(C)c3C)CCNCC2)nc1	-0.44
CN(Cc1nc(C2CC2)no1)C(=O)C1COc2ccccc2C1 (stereo not given)	-0.509
COCc1cc(N2CCN(C3CCCCC3)CC2)n2nccc2n1	3.59
CN(CCCO)C(=O)c1cc(COc2ccc3c(c2)CCCC3)on1	-148
CCN1CCCC2(CCN(Cc3nnc(C4CC4)o3)C2)C1=O (stereo not given)	1.56
OCC1CCCCN1CCn1ccnc1-c1ccc2c(c1)OCCO2 (stereo not given)	-3.65
COCc1cc(NCc2cccnc2Oc2ccc(C)nc2)ncn1	8.12
CC1CCCCN1C1CN(c2ccnc(C(=O)NCc3ccco3)c2)C1 (stereo not given)	2.29
Cc1ccc2cc(CN(C)Cc3ncc[nH]3)c(=O)[nH]c2c1	1.75
CN(C)c1ncnc2c1CCN(C(=O)c1sccc1S(N)(=O)=O)C2	0.192
Cc1nc(N2CCCN(c3ncccn3)CC2)c2cnn(C)c2n1	0.977
COc1ccc(C(=O)N2CCCC(NC(=O)C(C)C)C2)c(O)c1 (stereo not given)	0.301
Cc1ccc(-c2nc(CCNC(=O)NC3CCN(C)CC3)co2)cc1	-6.71
Cc1cn2nc(N3CCCN(Cc4noc(C)n4)CC3)sc2n1	0.529
Cc1cccc(-n2cc(C(=O)N3CCCC(n4cccn4)C3)nn2)c1 (stereo not given)	-0.168
Cc1cc(CN2CCN(C(=O)c3sccc3C3CC3)CC2)on1	4.69
CCCNC(=O)NC(=O)CN(CC(C)O)c1ccccc1 (stereo not given)	-2.48
Cn1ccc(C(=O)NC2CCC23CCN(Cc2ccc(F)cc2)CC3)c1 (stereo not given)	-147
c1cncc(COCc2nnc3n2CCN(Cc2cccs2)C3)c1	0.399
COCCN1C[C@@H](C)[C@@]2(COCCN(C(=O)Cc3ccccc3)C2)C1	-12.4
CN1C(=O)C(c2ccccc2)CC12CCN(CCO)CC2 (stereo not given)	5.12
